Most compounds without a hit are left out; they make up all but 2.8% or so of the library.
HTR2A ag = mouse HTR2A agonism via beta-arrestin recruitment | P35363 | CHO-K1 mHTR2A beta-arrestin complementation, luminescence; percent of 30 µM serotonin response | activation, % at 7.6 µM | 360,000 tested, 0.66% active | AID 624169;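 active = activation above a run cutoff, the mean activation of all tested compounds plus 3 SD, cut at about 14% in these data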;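 also: 0% = plate median of compound wells and 100% = 30 µM serotonin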
MC4R barr agon = human MC4R agonism via beta-arrestin; U2OS MC4R beta-arrestin complementation, luminescence; percent of melanotan II response, DMSO zero; 360,000 tested, 0.98% active; activation, % at 8.9 µM;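 active = activation above a per-plate cutoff, the mean activation of sample wells on that plate plus 3 SD, cut at about 8% in these data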
Target sequence (P32245 whole entry, looked up): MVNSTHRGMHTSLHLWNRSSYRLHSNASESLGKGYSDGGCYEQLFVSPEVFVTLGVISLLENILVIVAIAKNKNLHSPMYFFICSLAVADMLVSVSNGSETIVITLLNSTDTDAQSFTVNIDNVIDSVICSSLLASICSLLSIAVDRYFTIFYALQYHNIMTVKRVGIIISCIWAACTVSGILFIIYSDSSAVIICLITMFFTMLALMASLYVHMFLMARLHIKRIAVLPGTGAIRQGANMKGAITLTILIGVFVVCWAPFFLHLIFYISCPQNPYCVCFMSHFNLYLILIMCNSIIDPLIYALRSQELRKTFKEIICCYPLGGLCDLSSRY
EBI2 block = blocks human EBI2 receptor beta-arrestin signaling; P32249; 360,000 tested, 0.81% active; EBI2 beta-arrestin recruitment, luminescence, 7a,25-OHC stimulated; inhibition, % at 5 µM; in the data active = inhibition above about 38%;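 also: enzyme fragment complementation signal reports receptor beta-arrestin coupling in cells; 0% = agonist plus DMSO wells and 100% = wells without agonist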
MC4R antag cAMP = blocks human MC4R cAMP signaling | inhibition, % at 6.5 µM | 360,000 tested, 0.48% active | MC4R-expressing cells, MTII-stimulated cAMP, LANCE TR-FRET | P32245 | AID 540295;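 active = inhibition above its plate's cutoff, the mean of tested wells on that plate plus 3 SD, cut at about 29% in these data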;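 also: 0% = Melanotan II alone and 100% = Melanotan II plus saturating MCL0020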
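material = U2OS cells stably expressing human melanocortin 4 receptor (MC4R) | also added = Melanotan II challenge | dosing = single nominal compound dose of 6.5 µM | detection = TR-FRET with Eu-cAMP and labeled anti-cAMP, 671 nm | replication = singlicate | timing = compound 30 min, challenge 1 h, detection 1 h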
Active calls of the source: *; x = no result given.

SMILES	HTR2A ag	MC4R barr agon	EBI2 block	MC4R antag cAMP
S=c1nc(NCCc2ccccc2Cl)c2ccccc2[nH]1	1	12*	-1	-2
COC(=O)N(C)C[C@@H]1OCc2ccccc2-c2c(n(C)c3ccccc23)C(=O)N([C@H](C)CO)C[C@@H]1C	6	2	4	3
O=C(Nc1cccnc1Cl)c1cc(-c2cccc(O)c2)on1	-3	12*	-6	6
NC(N)=N/N=C/c1ccc(OCc2ccccc2Cl)cc1	-6	22*	-11	2
COc1ccc(C(=O)N2CCCC(Nc3ccc(C(C)C)cc3)C2)c(OC)n1 (stereo not given)	-9	-2	0	9
COc1cc(NS(=O)(=O)c2ccc(C)cc2)c2ncccc2c1	-2	-4	75*	-17
COc1ccc(NC(=O)C2=CC=CN3CCS(=O)(=O)N=C23)c(OC)c1	12	-2	-13	-4
O=C(COC(=O)C1CC(O)CN1S(=O)(=O)c1ccc(Cl)cc1)c1ccccc1 (stereo not given)	-2	-2	-2	-6
C=C(CN(C)C)C(=O)c1ccc2c(c1)OCO2	-2	-3	34	31*
O=C(C(=O)N1CCN(C(=O)c2ccco2)CC1)c1cc2ccccc2o1	-1	x	-8	x
CCc1cccc(NC(=O)COC(=O)C2COc3ccccc3O2)c1 (stereo not given)	3	1	-6	-6
COc1ccc(-c2cccc(C(=O)Nc3ccc(C)cc3)c2)cc1	0	8.6*	10	1
O=[N+]([O-])c1c(Nc2ccccn2)cc(Cl)c2nonc12	6	-5	83*	-8
COc1ccc(-c2noc(C3CCCN(C(=O)Nc4ccccc4)C3)n2)cc1 (stereo not given)	-2	-1	-4	21
CS(=O)(=O)N(CC(=O)N1CCN(c2ccccc2)CC1)c1cc(C(F)(F)F)ccc1Cl	-1	-1	46*	5
O=C(COC(=O)Cc1ccc(F)cc1)NC1CCCC1	21*	-3	0	1
O=C(C(=O)N1CCN(c2cccc(Cl)c2)CC1)c1c[nH]c2ccccc12	-1	8.5*	19	1
Brc1cccc(CN2CCCCCCC2)c1	1	5	1	6
Cc1ccc(OCC(=O)N2CCN(c3ccc([N+](=O)[O-])c(N4CCOCC4)c3)CC2)cc1	4	-2	56*	11
COc1cccc(N/C(SCc2cccc([N+](=O)[O-])c2)=C(/C#N)C(N)=O)c1	-1	-2	11	2
COCCN1C[C@@H](CO)O[C@@H](n2cnc3c(NCCCO)ncnc32)C1	0	0	-10	3
COCCn1c(=NC(=O)c2cc(Cl)sc2Cl)sc2cc(S(N)(=O)=O)ccc21	1	9.3*	16	17
CCOC(=O)c1[nH]c2ccccc2c1NC(=O)c1ccc2c(c1)OCO2	9	1	-4	-1
COc1ccc(C2c3c(-c4cc(Cl)c(C)cc4O)n[nH]c3C(=O)N2Cc2cccnc2)cc1OC (stereo not given)	0	-2	23	13
Cc1ccc(Cn2c(=O)c3ccccc3n3nc(C)cc23)cc1	0	8.2*	14	0
SMILES	HTR2A ag	MC4R barr agon	EBI2 block	MC4R antag cAMP
O=C(NCCc1ccc(Cl)cc1)C1CCC(CNc2nc(=S)[nH]c3ccccc23)CC1 (stereo not given)	-5	16*	3	7
O=C(/C=C/c1ccco1)OCc1nnc(-c2ccccc2)o1	-2	-2	1	2
Cc1ccc2nc(/C(C#N)=C\c3ccc([N+](=O)[O-])o3)[nH]c2c1	12	766*	37	-47
COc1cccc(CN2CCNC(=O)C2CC(=O)O)c1OC (stereo not given)	14*	0	-9	-3
Clc1cccc(CN2CCc3c([nH]c4ccccc34)C2)c1	8	0	27	6
CCn1c(SCC(=O)c2ccc3c(c2)Cc2ccccc2-3)nnc1-c1ccc(N)cc1	4	11*	16	7
S=c1[nH]nc(-c2cccs2)n1/N=C/c1cn(-c2ccccc2)nc1-c1ccccc1	2	9.4*	18	19
COc1ccc(CN2CCNC(=O)C2CC(=O)N(C)C2CCOCC2)cc1OC (stereo not given)	-3	0	5	8
Cc1ccc(-c2ccc(=O)n(CC(=O)N3CCN(c4cc(Cl)ccc4C)CC3)n2)cc1	1	8.5*	6	11
CC(O)(CS(=O)(=O)Cc1ccc(Cl)cc1)C(=O)Nc1cccc(C(F)(F)F)c1 (stereo not given)	-3	11*	2	11
COc1cc2ccccc2cc1C(=O)Nc1ccc(Br)cn1	2	0	47*	8
CC(C)OC(=O)c1sc2nc(-c3ccccc3)ccc2c1N	-2	9.5*	48*	7
COC(=O)C(C(=O)OC)c1ccccc1NC(=O)OCc1ccccc1	1	x	-6	x
C[C@H](O)[C@@H]1C(=O)N2CCc3c([nH]c4ccccc34)[C@@H]2C[C@@H]1N(C)C(=O)c1ccco1	-2	x	-7	x
COc1ccc(C2=CC3=C(Br)C(=O)C(C)(O)C(=O)C3=CO2)cc1 (stereo not given)	-4	1	-12	35*
CCCC(=O)N1CC(=O)Nc2ccc(C)cc2C1c1ccccc1 (stereo not given)	3	-1	-1	8
O=C(NCc1cccc(F)c1)Nc1nnc([C@H]2C[C@H](O)[C@@H](CO)O2)s1	4	-1	-11	1
CC(NNC(=S)N1CCCCCC1)c1ccc2ccccc2n1 (stereo not given)	-2	x	18	x
Cc1cccc(CSc2cccc3cccnc23)c1	-6	-3	45*	-7
O=C1C=CC2(C=C1)O[C@H](Cc1ccccc1)[C@@H](Cc1ccccc1)O2	-1	-2	85*	27
Cc1cccc(OCCNC(=S)NC(=O)c2cncc(Br)c2)c1	-4	9.3*	-2	0
O=C(O)CC12CC3CC(C1)CC(n1ncc(NCc4ccccc4)c(Cl)c1=O)(C3)C2	3	2	-9	-2
CCOC(=O)/C(=C\c1ccc(OC(F)F)cc1)C1=Nn2c(nnc2-c2ccc(Cl)cc2)SC1	2	4	54*	13
CSC(SC)=C(C#N)C(=O)c1ccccc1	0	24*	-3	38*
CC(C)C[C@H](NC(=O)c1nc[nH]c1C(=O)NCC(=O)OC(C)(C)C)C(=O)OCc1ccccc1	-7	9.4*	-13	19
SMILES	HTR2A ag	MC4R barr agon	EBI2 block	MC4R antag cAMP
CCc1cc2cc(C(=O)Nc3ccccc3F)sc2s1	-10	9.0*	12	-2
Cc1cccc(N2CCN(C3=NC(=O)C(=C4CCCCC4)S3)CC2)c1	-4	0	5	3
C#CCOCCOCCOCCNc1nc(N2CCN(C(=O)CCCCCCCCCCNC(=O)[C@H]([C@@H](C)CC)n3cc(CCCCCN)nn3)CC2)nc(N2CCN(C(=O)CCCCCCCCCCNC(=O)[C@H]([C@@H](C)CC)n3cc(CCCCN=C(N)N)nn3)CC2)n1	16*	-1	4	57*
COc1ccccc1C(CCNCc1ccccc1)c1ccc(OC(C)C)cc1 (stereo not given)	8	9.0*	19	11
COc1ccc(OC)c(Nc2nc(N)nc(CCl)n2)c1	2	9.2*	8	10
C=CCn1cc(-c2ccc(Cl)cc2)cc(C#N)c1=O	5	1	3	5
Cc1ccc(NC(=O)c2ccc(Cl)cc2[N+](=O)[O-])nc1	4	-3	3	-17

Screening results (PubChem BioAssay)
